Results collected from several papers.
Target: Cyclin-dependent kinase 18 (CDK18, Homo sapiens, UniProt Q07002)

Compound	observed	method	tested at	remaining binding
C[C@H](c1cccc(C#N)c1)n1cc(Cl)cc(C(N)=O)c1=N	cell-free assay	competition with immobilised ligand	1 µM	100%
O=C(c1ccc(Nc2nccc(-c3cc4ccccc4s3)n2)cc1)N1CCC(N2CCCC2)CC1	binding	competition with immobilised ligand	1 µM	100%
Nc1ncc2c(n1)-c1c([nH]c3ccc(C#CC4CC4)cc13)CCCC2	binding	competition with immobilised ligand	1 µM	100%
O=C(c1ccc(Nc2ncc(Cl)c(-c3cc4ccccc4s3)n2)cc1)N1CCC(N2CCCC2)CC1	binding	competition with immobilised ligand	1 µM	64%
c1cncc(-c2cccc(Nc3nccc(NC4CCCCC4)n3)c2)c1	binding	competition with immobilised ligand	10 µM	100%
CCOC(=O)c1cc2cc(-c3cc(C(=O)NCc4ccc(C(=O)O)cc4)nn3C)ccc2[nH]1	cell-free assay	competition with immobilised ligand	0.1 µM	100%
CN1CCN(c2ccc(Nc3nccc(-c4cccc([N+](=O)[O-])c4)n3)cc2C(F)(F)F)CC1	binding		10 µM	56%
CN(C)c1nccc(-c2cnc3ncccn23)n1	binding		1 µM	100%
O=C(Nc1ccc(Oc2ccc(F)cc2)cc1)N1CCc2ncccc2[C@H]1c1ccc(F)cc1	cell-free assay	competition with immobilised ligand	1 µM	98%
Cc1cnn2ncc(-c3ccnc(N(C)C)n3)c2c1	binding		1 µM	100%
O=c1nc(-c2ccccn2)sc2ccccc12	binding	competition with immobilised ligand	1 µM	94%
N[C@@H]1CCN(c2nccc(-c3cnn4ncccc34)n2)C1	binding		1 µM	100%
O=C1CCc2cc(Nc3cc(OC4CCOCC4)c([N+](=O)[O-])cc3Cl)ccc2N1	cell-free assay	competition with immobilised ligand	1 µM	100%
CC1CCCN1c1nccc(-c2cnn3ncccc23)n1 (centres unmarked)	binding		1 µM	100%
CN(c1ccnc(CNc2nc(Nc3ccc4c(c3)CC(=O)N4)ncc2C(F)(F)F)n1)S(C)(=O)=O	cell-free assay	competition with immobilised ligand	1 µM	100%
C=CC(=O)N1CCC(C(=O)NCC(=O)N2CCN(c3nc(-c4cnc(N)nc4C(F)F)nc(N4CCOCC4)n3)CC2)CC1	binding	competition with immobilised ligand	1 µM	95%
CN(C)c1nccc(-c2cnn3ncccc23)n1	binding		1 µM	89%
Cc1cnc(Nc2ccc(C(=O)N3CCC(N4CCCC4)CC3)cc2)nc1-c1cc2ccccc2s1	binding	competition with immobilised ligand	1 µM	100%
NS(=O)(=O)c1cc(NC(=O)C2(c3ccccc3Cl)CC2)ccc1Oc1cccc(Cl)c1	cell-free assay	competition with immobilised ligand	1 µM	69%
COc1cnc(Nc2cccc(S(N)(=O)=O)c2)nc1N1CCN(c2ccccc2)C(=O)C1	binding	competition with immobilised ligand	1 µM	100%
C[C@@H]1CCN(c2nccc(-c3cnn4ncccc34)n2)C1	binding		1 µM	100%
CNC(=O)[C@@H]1CC[C@@H](n2c(-c3ccc4cnccc4c3)nc3ccc(C(=O)NCc4cccc(C(N)=O)c4)cc32)C1	binding	competition with immobilised ligand	1 µM	100%
O=C(NCC1CCOCC1)c1n[nH]cc1NC(=O)c1c(F)cccc1F	binding	competition with immobilised ligand	1 µM	86%
